Assay results as given in ChEMBL document CHEMBL5661968, “Antitumor activity of ZSTK474, a new phosphatidylinositol 3-kinase inhibitor” (J Natl Cancer Inst, 2006).
The source made the active and inactive calls. No cut-off for these calls is given here.

Assays:
MDA-MB-231 = assay: Growth inhibition of human MDA-MB-231 cells measured after 48 hrs by sulforhodamine B assay; format: functional
In short: (§1)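 JFCR39 panel lines were grown in RPMI 1640 with 5% FBS, penicillin and streptomycin at 37 °C in 5% CO2. After 48 h of drug exposure, total cellular protein was measured by sulforhodamine B staining. GI50 was calculated by a previously described method.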

[1] = Growth inhibition of human BSY1 cells measured after 48 hrs by sulforhodamine B assay; format: functional; details: BSY-1; in short: as §1
SF-268 = assay: Growth inhibition of human SF-268 cells measured after 48 hrs by sulforhodamine B assay; format: functional; in short: as §1
[2] = Growth inhibition of human HBC4 cells measured after 48 hrs by sulforhodamine B assay; format: functional; in short: as §1
SNB-78 = assay: Growth inhibition of human SNB-78 cells measured after 48 hrs by sulforhodamine B assay; format: functional; in short: as §1
WiDr = assay: Antitumor activity against human WiDr cells xenografted in nude mouse assessed as inhibition of tumor growth at 400 mg/kg, po administered on day 0 to 13 except for day 3 and 10 measured after 14 days; format: functional, organism-based; details: time 14.0 day
In short: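 Female BALB/c-background nude mice were implanted s.c. with 3 × 3 × 3 mm tumor fragments. At 100–300 mm3 tumor volume (day 0), groups of five were randomized and dosed orally at 400 mg/kg on days 0–13, skipping days 3 and 10. Caliper volume was (L×W2)/2, relative to day 0 (RTV). T/C% on day 14 = 100 × mean treated RTV / mean control RTV.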

MKN-28 = assay: Growth inhibition of human MKN-28 cells measured after 48 hrs by sulforhodamine B assay; format: functional; in short: as §1
[3] = molecular target: Forkhead box protein O3 (Homo sapiens) (UniProt O43524); assay: Inhibition of FKHRL1 phosphorylation in Thr-32 residue human A549 cells measured after 3 hrs by immunoblotting analysis; format: cell-based; details: dose <= 2.0 µM
In short: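 A549 cells treated over 0 to 2.0 μM; lysed in 10 mM Tris–HCl pH 7.4, 50 mM NaCl, NaF, pyrophosphate, vanadate, EDTA, protease inhibitors, 0.5% NP-40, 0.1% SDS; proteins resolved by SDS-PAGE, blotted to PVDF, probed with phospho-specific antibodies, HRP secondary, ECL detection.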

B16-F10 [4] = assay: Antitumor activity against mouse B16-F10 cells implanted in BDF1 mouse assessed as tumor size relative to control (T/C) at 400 mg/kg, po administered daily measured after 14 days; details: 336 h
LOX IMVI = assay: Growth inhibition of human LOX IMVI cells measured after 48 hrs by sulforhodamine B assay; format: functional; in short: as §1
HCC 2998 = assay: Growth inhibition of human HCC 2998 cells measured after 48 hrs by sulforhodamine B assay; format: functional; in short: as §1
RXF 631 = assay: Growth inhibition of human RXF 631 cells measured after 48 hrs by sulforhodamine B assay; format: functional; in short: as §1
OVCAR-5 = assay: Growth inhibition of human OVCAR-5 cells measured after 48 hrs by sulforhodamine B assay; format: functional; in short: as §1
B16-F10 [5] = assay: Antitumor activity against mouse B16-F10 cells implanted in BDF1 mouse assessed as tumor size relative to control (T/C) at 200 mg/kg, po administered daily measured after 14 days; details: 336 h
A549 = assay: Downregulation of cyclin D1 expression in human A549 cells measured after 3 hrs by immunoblotting analysis; format: functional, cell-based; details: dose <= 2.0 µM
In short: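 A549 cells were lysed in Tris-HCl pH 7.4 buffer with NaF, pyrophosphate, Na3VO4, EDTA, aprotinin, PMSF, 0.5% NP-40 and 0.1% SDS. Lysates were run on SDS-PAGE and blotted to PVDF. Blots were probed with rabbit anti-cyclin D1 polyclonal (1:200), then HRP anti-rabbit IgG, and detected by ECL chemiluminescence.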

NCI-H226 = assay: Growth inhibition of human NCI-H226 cells measured after 48 hrs by sulforhodamine B assay; format: functional; in short: as §1

Sequence of Forkhead box protein O3 (Homo sapiens) (O43524 whole entry): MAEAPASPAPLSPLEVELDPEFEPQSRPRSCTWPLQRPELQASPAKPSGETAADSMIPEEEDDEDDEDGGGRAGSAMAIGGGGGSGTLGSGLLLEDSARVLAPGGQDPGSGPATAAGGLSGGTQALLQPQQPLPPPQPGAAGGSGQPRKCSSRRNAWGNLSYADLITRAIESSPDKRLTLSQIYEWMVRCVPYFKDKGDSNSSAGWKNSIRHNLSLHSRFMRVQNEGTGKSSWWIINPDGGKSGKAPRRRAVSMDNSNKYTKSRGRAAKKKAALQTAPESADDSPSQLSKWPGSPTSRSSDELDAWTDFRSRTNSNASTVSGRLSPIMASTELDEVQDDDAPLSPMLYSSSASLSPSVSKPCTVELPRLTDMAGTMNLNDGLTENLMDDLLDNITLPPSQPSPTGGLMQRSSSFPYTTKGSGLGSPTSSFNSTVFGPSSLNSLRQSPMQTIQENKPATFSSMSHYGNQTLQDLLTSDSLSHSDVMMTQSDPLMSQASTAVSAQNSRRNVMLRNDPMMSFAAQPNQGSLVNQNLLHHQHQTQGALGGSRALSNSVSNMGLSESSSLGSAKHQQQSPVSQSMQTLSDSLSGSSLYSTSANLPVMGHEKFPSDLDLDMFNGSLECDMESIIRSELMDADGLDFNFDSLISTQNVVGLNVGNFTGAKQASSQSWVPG

GI50 (MDA-MB-231): 562 nM
GI50 (MKN-28): 1350 nM
inhibition [3]: Dose-Dependent Effect
GI50 (HCC 2998): 245 nM
GI50 (OVCAR-5): 813 nM
GI50 (NCI-H226): 120 nM
SMILES: FC(F)c1nc2ccccc2n1-c1nc(N2CCOCC2)nc(N2CCOCC2)n1 [ZSTK-474]
GI50 [1]: 93.3 nM
GI50 (SF-268): 646 nM
GI50 [2]: 240 nM
GI50 (SNB-78): 55 nM
Activity (WiDr): Active
T/C at 400 mg/kg (B16-F10 [4]): 4.9%
GI50 (LOX IMVI): 457 nM
GI50 (RXF 631): 724 nM
T/C at 200 mg/kg (B16-F10 [5]): 7.1%
Activity (A549): Dose-Dependent Effect
